Active and inactive are the calls of the source. No cut-off for these calls is given here.
What was measured:
1321-N1 [1] = test: Selectivity for human FFA1 receptor expressed in human 1321N1 cells over CCK1 receptor; format: cell-based
[2] = molecular target: Free fatty acid receptor 1 (Rattus norvegicus) (UniProt Q8K3T4); test: Agonist activity at FFA1 receptor in rat INS-1E cells assessed as movement of cellular constitiuent at 0.3 uM by DMR assay in the presence of trans-1-oxo-3-(4-phenoxyphenyl)-2-propyl-1,2,3,4-tetrahydroisoquinoline-4-carboxylic acid; format: functional, cell-based
Chain of Free fatty acid receptor 1 (Rattus norvegicus) (Q8K3T4 whole entry): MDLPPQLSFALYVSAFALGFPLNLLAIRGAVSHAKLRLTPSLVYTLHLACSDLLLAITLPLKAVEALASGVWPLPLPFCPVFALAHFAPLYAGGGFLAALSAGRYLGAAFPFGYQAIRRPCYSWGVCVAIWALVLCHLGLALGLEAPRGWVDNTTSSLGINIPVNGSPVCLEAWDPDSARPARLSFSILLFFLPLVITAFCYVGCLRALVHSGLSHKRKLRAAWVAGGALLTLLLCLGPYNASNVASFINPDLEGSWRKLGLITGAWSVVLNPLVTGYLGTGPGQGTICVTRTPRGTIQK
In short: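 Label-free DMR on an Epic optical biosensor. Rat INS-1E cells, 30 000/well on fibronectin-coated 384-well sensor plates, cultured 20–24 h to confluence. Washed in HBSS/20 mM HEPES and equilibrated 1 h at 28 °C. Baseline read, compound added, wavelength shift (pm) monitored ≥5000 s. Antagonist line: 0.3 μM agonist with the FFA1 antagonist over a concentration range, pIC50 derived, n = 4.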

1321-N1 [3] = test: Selectivity for human FFA1 receptor expressed in human 1321N1 cells over A1 receptor; format: cell-based
1321-N1 [4] = test: Selectivity for human FFA1 receptor expressed in human 1321N1 cells over 5HT6 receptor; format: cell-based
[5] = molecular target: T1, Free fatty acid receptor 1 (Homo sapiens, UniProt O14842); test: Agonist activity at human FFA1 receptor expressed in human HEK293 assessed as accumulation of IP1 by time-resolved fluorescence assay; format: functional, cell-based
T1 sequence (O14842 whole entry): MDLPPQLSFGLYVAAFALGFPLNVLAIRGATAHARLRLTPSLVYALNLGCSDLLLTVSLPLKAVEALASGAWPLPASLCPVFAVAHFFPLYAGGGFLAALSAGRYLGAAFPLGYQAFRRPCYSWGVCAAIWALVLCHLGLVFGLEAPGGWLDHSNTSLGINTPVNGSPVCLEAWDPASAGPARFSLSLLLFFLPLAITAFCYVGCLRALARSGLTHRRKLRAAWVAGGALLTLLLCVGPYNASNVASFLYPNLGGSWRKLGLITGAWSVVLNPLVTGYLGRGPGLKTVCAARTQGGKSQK
In short: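 Doxycycline-inducible FLAG-tagged human FFA1 in Flp-In T-Rex HEK293 cells, 100 000 cells/well (384-well). 20 min at 37 °C, then ligands in HBSS/10 mM HEPES/50 mM LiCl for 30 min. HTRF IP1 kit (d2 conjugate, Eu cryptate anti-IP1), 60 min at room temperature. 665/620 nm ratio expressed as ΔF%, normalized to maximal response at 10 μM of the reference agonist; n = 5.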

1321-N1 [6] = test: Selectivity for human FFA1 receptor expressed in human 1321N1 cells over norepinephrine transporter; format: cell-based
1321-N1 [7] = test: Selectivity for human FFA1 receptor expressed in human 1321N1 cells over GABA receptor; format: cell-based
1321-N1 [8] = test: Selectivity for human FFA1 receptor expressed in human 1321N1 cells over sst receptor; format: cell-based
1321-N1 [9] = test: Selectivity for human FFA1 receptor expressed in human 1321N1 cells over M1 receptor; format: cell-based
1321-N1 [10] = test: Selectivity for human FFA1 receptor expressed in human 1321N1 cells over CB1 receptor; format: cell-based
[11] = Apparent permeability from apical to basolateral side of human Caco2/TC7 cells; format: ADME, cell-based; conditions: Caco-2
In short: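 Caco-2 TC7 monolayers, apical to basolateral transport at pH 6.5 apical/7.4 basolateral.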

1321-N1 [12] = test: Selectivity for human FFA1 receptor expressed in human 1321N1 cells over M2 receptor; format: cell-based
1321-N1 [13] = test: Selectivity for human FFA1 receptor expressed in human 1321N1 cells over beta1 receptor; format: cell-based
1321-N1 [14] = test: Selectivity for human FFA1 receptor expressed in human 1321N1 cells over CCR1 receptor; format: cell-based
1321-N1 [15] = test: Selectivity for human FFA1 receptor expressed in human 1321N1 cells over AT1 receptor; format: cell-based
1321-N1 [16] = test: Selectivity for human FFA1 receptor expressed in human 1321N1 cells over GAL2 receptor; format: cell-based
CYP2C19 = CYP2C19 (Homo sapiens, UniProt P33261); test: Inhibition of CYP2C19 at 10 uM; format: ADME
Chain of CYP2C19 (P33261 whole entry): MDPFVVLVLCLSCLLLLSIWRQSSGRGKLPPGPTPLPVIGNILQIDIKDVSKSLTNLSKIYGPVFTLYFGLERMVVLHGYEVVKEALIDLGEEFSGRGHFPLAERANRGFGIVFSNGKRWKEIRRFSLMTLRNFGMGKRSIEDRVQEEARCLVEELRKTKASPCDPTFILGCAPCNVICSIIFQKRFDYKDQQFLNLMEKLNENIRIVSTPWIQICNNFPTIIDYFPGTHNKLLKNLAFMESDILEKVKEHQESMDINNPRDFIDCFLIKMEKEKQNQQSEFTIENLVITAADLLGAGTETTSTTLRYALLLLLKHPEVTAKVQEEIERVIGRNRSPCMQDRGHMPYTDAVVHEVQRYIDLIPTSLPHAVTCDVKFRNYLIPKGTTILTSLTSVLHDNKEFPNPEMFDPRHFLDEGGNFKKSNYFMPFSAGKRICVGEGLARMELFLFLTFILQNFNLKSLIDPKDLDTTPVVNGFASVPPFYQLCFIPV

[17] = Permeability across methotrexate treated human HT-29 cells assessed as compound recovery; format: ADME, cell-based; conditions: read-out: Activity
In short: (§1)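 HT29-MTX mucus-producing cells, passage 32, grown 23 days (TEER > 750 Ω cm²). Compound at 100 μM (10 mM DMSO stock diluted 1:100 in buffer). […] Non-permeated drug measured for recovery. Monolayer integrity checked by 20 μM carboxyfluorescein after 1 h and TEER.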

1321-N1 [18] = test: Selectivity for human FFA1 receptor expressed in human 1321N1 cells over B2 receptor; format: cell-based
HEK293 = test: Selectivity for human FFA1 receptor expressed in human 1321N1 cells over human FFA2 receptor expressed in HEK293 cells at 10 uM; format: cell-based
1321-N1 [19] = test: Selectivity for human FFA1 receptor expressed in human 1321N1 cells over M3 receptor; format: cell-based
1321-N1 [20] = test: Selectivity for human FFA1 receptor expressed in human 1321N1 cells over TP receptor; format: cell-based
[21] = Apparent permeability across methotrexate treated human HT-29 cells; format: ADME, cell-based; in short: as §1
[22] = molecular target: T1, Free fatty acid receptor 1; test: Agonist activity at human FFA1 receptor expressed in human 1321N1 cells assessed as calcium mobilization by fluorescence spectrophotometry; format: functional, cell-based
1321-N1 [23] = test: Selectivity for human FFA1 receptor expressed in human 1321N1 cells over kappa receptor; format: cell-based
1321-N1 [24] = test: Selectivity for human FFA1 receptor expressed in human 1321N1 cells over NK3 receptor; format: cell-based
1321-N1 [25] = test: Selectivity for human FFA1 receptor expressed in human 1321N1 cells over Y1 receptor; format: cell-based
1321-N1 [26] = test: Selectivity for human FFA1 receptor expressed in human 1321N1 cells over MT1 receptor; format: cell-based
[27] = molecular target: T1, Free fatty acid receptor 1; test: Agonist activity at human FFA1 receptor expressed in human 1321N1 cells assessed as calcium mobilization by fluorescence spectrophotometry relative to 10 uM TUG-20; format: functional, cell-based
In short: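 Human FFA1 stably expressed in 1321N1 cells kept under G418 selection, 30000–40000 cells/well. After 24 h, washed in Krebs-HEPES pH 7.4 and loaded 1 h at 37 °C with 1.5 μM Oregon Green 488 BAPTA-1/AM. Compound injected at 10-fold concentration at 37 °C; fluorescence ex 485/em 520 nm over 50 × 0.4 s. Efficacy as % of maximal response to 10 μM TUG-20.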

1321-N1 [28] = test: Selectivity for human FFA1 receptor expressed in human 1321N1 cells over dopamine transporter; format: cell-based
1321-N1 [29] = test: Selectivity for human FFA1 receptor expressed in human 1321N1 cells over A2A receptor; format: cell-based
1321-N1 [30] = test: Selectivity for human FFA1 receptor expressed in human 1321N1 cells over Delta2 receptor; format: cell-based
CYP2C9 = CYP2C9 (Homo sapiens, UniProt P11712); test: Inhibition of CYP2C9 at 10 uM; format: ADME
Chain of CYP2C9 (P11712 whole entry): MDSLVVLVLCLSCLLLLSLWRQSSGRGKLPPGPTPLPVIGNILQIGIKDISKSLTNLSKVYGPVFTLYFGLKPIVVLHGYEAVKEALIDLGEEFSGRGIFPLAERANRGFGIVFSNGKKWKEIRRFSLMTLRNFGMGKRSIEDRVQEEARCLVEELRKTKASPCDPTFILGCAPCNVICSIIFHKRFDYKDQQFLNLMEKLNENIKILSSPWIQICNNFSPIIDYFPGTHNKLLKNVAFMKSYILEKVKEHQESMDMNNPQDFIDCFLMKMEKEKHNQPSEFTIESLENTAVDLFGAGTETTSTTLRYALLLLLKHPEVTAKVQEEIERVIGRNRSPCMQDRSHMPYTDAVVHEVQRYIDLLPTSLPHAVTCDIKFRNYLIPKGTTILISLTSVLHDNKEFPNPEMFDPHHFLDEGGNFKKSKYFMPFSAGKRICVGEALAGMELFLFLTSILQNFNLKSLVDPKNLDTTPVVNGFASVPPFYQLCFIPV

Liver = test: Metabolic stability in human liver S9 fraction; format: ADME, subcellular
[31] = Octanol-water partition coefficient, log D of the compound at pH 7.4 by HPLC analysis; format: physicochemical
In short: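 Distribution between n-octanol and water (PBS), pH 7.4, determined experimentally.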

[32] = Inhibition of P-glycoprotein at 100 uM
In short: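 P-glycoprotein inhibition tested at 100 μM compound.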

1321-N1 [33] = test: Selectivity for human FFA1 receptor expressed in human 1321N1 cells over 5HT1A receptor; format: cell-based
1321-N1 [34] = test: Selectivity for human FFA1 receptor expressed in human 1321N1 cells over alpha2 receptor; format: cell-based
1321-N1 [35] = test: Selectivity for human FFA1 receptor expressed in human 1321N1 cells over A3 receptor; format: cell-based
1321-N1 [36] = test: Selectivity for human FFA1 receptor expressed in human 1321N1 cells over SKCa channel; format: cell-based
CYP3A4 = CYP3A4 (Homo sapiens, UniProt P08684); test: Inhibition of CYP3A4 at 10 uM; format: ADME
Chain of CYP3A4 (P08684 whole entry): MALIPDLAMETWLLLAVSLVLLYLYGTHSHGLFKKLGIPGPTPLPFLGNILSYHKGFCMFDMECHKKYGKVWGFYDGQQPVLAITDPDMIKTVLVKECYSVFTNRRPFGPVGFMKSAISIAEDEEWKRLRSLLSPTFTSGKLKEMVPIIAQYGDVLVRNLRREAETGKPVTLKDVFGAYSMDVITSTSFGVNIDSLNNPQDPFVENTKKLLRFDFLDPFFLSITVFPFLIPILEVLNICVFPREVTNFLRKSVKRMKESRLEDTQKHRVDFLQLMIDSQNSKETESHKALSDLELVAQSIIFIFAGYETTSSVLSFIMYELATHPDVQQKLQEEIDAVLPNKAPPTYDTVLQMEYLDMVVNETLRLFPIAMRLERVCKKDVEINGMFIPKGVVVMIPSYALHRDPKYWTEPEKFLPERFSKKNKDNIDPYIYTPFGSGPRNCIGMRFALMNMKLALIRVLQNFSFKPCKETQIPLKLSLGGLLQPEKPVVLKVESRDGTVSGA

O=C(O)CCc1ccc(C#Cc2cc(Cl)nc(Cl)c2)cc1
Selectivity ratio (1321-N1 [1]): > 100 | Activity [2]: inactive | Selectivity ratio (1321-N1 [3]): > 100 | Selectivity ratio (1321-N1 [4]): > 100 | Activity [5]: Active | Selectivity ratio (1321-N1 [6]): > 100 | Selectivity ratio (1321-N1 [7]): > 100 | Selectivity ratio (1321-N1 [8]): > 100 | Selectivity ratio (1321-N1 [9]): > 100 | Selectivity ratio (1321-N1 [10]): > 100 | Papp A→B [11]: 112 ×10⁻⁶ cm/s | Selectivity ratio (1321-N1 [12]): > 100 | Selectivity ratio (1321-N1 [13]): > 100 | Selectivity ratio (1321-N1 [14]): > 100 | Selectivity ratio (1321-N1 [15]): > 100 | Selectivity ratio (1321-N1 [16]): > 100 | inhibition at 10 µM (CYP2C19): -7% | recovery [17]: 63% | Selectivity ratio (1321-N1 [18]): > 100 | Selectivity ratio (HEK293): > 100 | Selectivity ratio (1321-N1 [19]): > 100 | Selectivity ratio (1321-N1 [20]): > 100 | Papp [21]: 16.4 ×10⁻⁶ cm/s | EC50 [22]: 40.7 nM | Selectivity ratio (1321-N1 [23]): > 100 | Selectivity ratio (1321-N1 [24]): > 100 | Selectivity ratio (1321-N1 [25]): > 100 | Selectivity ratio (1321-N1 [26]): > 100 | Efficacy [27]: 103% | Selectivity ratio (1321-N1 [28]): > 100 | Selectivity ratio (1321-N1 [29]): > 100 | Selectivity ratio (1321-N1 [30]): > 100 | inhibition at 10 µM (CYP2C9): -4% | Stability (Liver): 97% | logD [31]: 1.97 | inhibition [32]: -1.9% | Selectivity ratio (1321-N1 [33]): > 100 | Selectivity ratio (1321-N1 [34]): > 100 | Selectivity ratio (1321-N1 [35]): > 100 | Selectivity ratio (1321-N1 [36]): > 100 | inhibition at 10 µM (CYP3A4): 5%
